# According to paper PMC3088362 (Journal of the American Society for Mass Spectrometry, 2010):
# Tests used:
# Assay type in all cases: biochemical
# [1] = biological target: T1, human TPST-2 (Homo sapiens, UniProt O60704); assay: LC-MS initial-velocity kinetics, Reaction 1: sulfation of nonCCR8
# T1 sequence (O60704 25-377 limits assumed): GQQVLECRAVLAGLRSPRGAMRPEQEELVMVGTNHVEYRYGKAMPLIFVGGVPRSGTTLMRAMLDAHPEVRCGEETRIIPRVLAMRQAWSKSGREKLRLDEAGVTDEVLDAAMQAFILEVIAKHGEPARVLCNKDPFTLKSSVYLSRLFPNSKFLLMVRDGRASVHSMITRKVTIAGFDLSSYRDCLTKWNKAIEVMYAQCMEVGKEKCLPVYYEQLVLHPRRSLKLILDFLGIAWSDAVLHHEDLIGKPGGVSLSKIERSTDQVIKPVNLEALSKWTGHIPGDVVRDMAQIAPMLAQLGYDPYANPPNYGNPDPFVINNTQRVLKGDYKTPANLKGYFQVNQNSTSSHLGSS
# Summary of the method: (§1)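 Enzyme was soluble HPC4-epitope-tagged human TPST-2 (transferrin signal peptide), affinity-purified from stably transfected CHO-K1 cells. PAPS and peptide were varied as a matrix in 20 mM MOPS pH 7.5, 100 mM NaCl, 10% glycerol at 30 °C. Reactions started with 250–750 nM enzyme, ran 6–20 min, and were quenched with methanol (0.5 µM final internal standard). Product was read by RP-LC negative-ESI SIM against a calibration curve. Data were fit to the ping-pong equation; kcat/Km came from fitted constants.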
# [2] = biological target: T1, human TPST-2; assay: LC-MS initial-velocity kinetics, Reaction 2: sulfation of sY15CCR8
# Summary of the method: as §1
# [3] = biological target: T1, human TPST-2; assay: Product inhibition by PAP, Reaction 1
# Summary of the method: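 Initial rates of nonCCR8 sulfation by HPC4-purified soluble human TPST-2 were measured at fixed PAP levels. Buffer was 20 mM MOPS pH 7.5, 100 mM NaCl, 10% glycerol, 30 °C. Reactions were quenched with methanol containing internal standard, and product was quantified by LC-ESI-MS SIM. Data were fit by nonlinear regression to competitive or noncompetitive inhibition equations. Two or three independent experiments.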
# [4] = biological target: T1, human TPST-2; assay: Product inhibition by PAP, Reaction 2; settings: pH 7.5, 30°C
# [5] = biological target: T1, human TPST-2; assay: 35S-sulfation of factor IX by TPST-2; settings: with (lane 1) or without (lane 2) TPST-2; 6 h at 37°C, pH 6.9; autoradiography
compound,measurement,setting,value
"Nc1ncnc2c1ncn2[C@@H]1O[C@H](COP(=O)(O)OS(=O)(=O)O)[C@@H](OP(=O)(O)O)[C@H]1O [PAPS, 3′-phosphoadenosine 5′-phosphosulfate, reference compound]","substrate preference by specificity constants, Reaction 1",[1]; PAPS compared with nonCCR8,preferred substrate over nonCCR8
same,specificity constant kcat/Km for PAPS,"[1]; Reaction 1, for PAPS, calculated from Table 1 values",590 M⁻¹ s⁻¹
same,specificity constant kcat/Km of PAPS,"[2]; Reaction 2, for PAPS, calculated from Table 1 values",280 M⁻¹ s⁻¹
Nc1ncnc2c1ncn2[C@@H]1O[C@H](COP(=O)(O)O)[C@@H](OP(=O)(O)O)[C@H]1O [PAP],"PAP inhibition patterns, Reaction 1, compared with Reaction 2","[3]; Reaction 1, with respect to PAPS and nonsulfated CCR8, data not shown",The same PAP inhibition patterns were observed with respect to PAPS and nonsulfated CCR8 substrates
same,"KI', product inhibition constant for PAP versus nonCCR8","[3]; Reaction 1, pH 7.5, 30°C, mean of two or three independent experiments",1.2 µM
same,PAP inhibition mode with respect to PAPS,"[4]; PAPS varied 5-25 µM, sY15CCR8 25 µM",competitively
same,PAP inhibition mode with respect to sY15CCR8,"[4]; sY15CCR8 varied 5-25 µM, PAPS 25 µM",noncompetitively
VTDYYYPDI [nonCCR8],specificity constant kcat/Km,"[1]; Reaction 1, for nonCCR8, calculated from Table 1 values",270 M⁻¹ s⁻¹
same,estimated Vmax,"[1]; Reaction 1, calculated from intercept replots, pH 7.5, 30°C",6.7 mU/mg protein
same,Km of nonsulfated CCR8 peptide relative to monosulfated peptide,[1]; ratio to Km of sY15CCR8,at least five
VTDsYYYPDI [sY15CCR8],specificity constant kcat/Km of sY15CCR8,"[2]; Reaction 2, for sY15CCR8, calculated from Table 1 values",430 M⁻¹ s⁻¹
same,estimated Vmax,"[2]; Reaction 2, from intercept replots, pH 7.5, 30°C",1.7 mU/mg protein
same,"substrate preference by specificity constants, Reaction 2",[2]; sY15CCR8 compared with PAPS,preferred than PAPS
same,substrate suitability by kcat/Km,[2]; sY15CCR8 compared with nonCCR8,more suitable substrate than nonCCR8
"factor IX: recombinant human factor IX, BeneFIX, Wyeth Pharmaceuticals Inc.",35S-sulfuryl group transfer to factor IX,[5],occurred only in the presence TPST-2
